# How the values were obtained:
# Ovis aries [1] = species on record: Ovis aries; experiment: (§1) Antihelmethic activity expressed as the percentage of worms eliminated in the feces in sheep species.; assay type: functional
# In short: (§2)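 Sheep; total daily faeces collected for 4 days after treatment and searched for expelled worms; necropsy 7 days post-dose with lungs, liver and GI tract examined and worms identified; activity from worms passed in faeces versus worms remaining in host at autopsy.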
# Ovis aries [2] = experiment: Antihelmethic activity expressed as the percentage of worms eliminated in the feces in sheep large bowel at peroral dose of 15 mg/kg against Oesophagostomum columbianum.; assay type: functional; conditions: route oral
# In short: (§3)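 Sheep given a single dose, oral or subcutaneous. Total daily feces collected for 4 days after treatment and examined for expelled worms. Necropsy at day 7 after dosing; lungs, liver and gastrointestinal tract removed and remaining worms identified. Activity calculated by comparing worms passed in feces with those remaining at autopsy. Single animals per test unless otherwise indicated.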
# Mus musculus [3] = experiment: Nematocidal activity against Nematospiroides dubius induced necropsy in mouse, after oral administration of 12.5 mg/kg of the compound; assay type: functional
# In short: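 Female LACA mice (7 weeks) infected orally with 100 N. dubius L3 larvae; single oral dose as solution in PEG 400 on infection day 10, four mice per group; necropsied 4 days later; percent activity by comparing treated and untreated worm burdens.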
# Mus musculus [4] = experiment: Nematocidal activity against Nematospiroides dubius induced necropsy in mouse, after oral administration of 25 mg/kg of the compound; assay type: functional
# In short: (§4)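 Seven-week-old female LACA mice infected orally with 100 N. dubius L3 larvae; single gavage dose given at day 10 of infection, groups of four mice; necropsy 4 days later; percent activity from worm burdens of treated versus untreated groups.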
# Ovis aries [5] = experiment: Antihelmethic activity expressed as the percentage of worms eliminated in the feces in sheep large bowel at peroral dose of 15 mg/kg against Lungworm Dictyocaulus filaria.; assay type: functional; conditions: route oral; in short: as §3
# Ovis aries [6] = experiment: Antihelmethic activity expressed as the percentage of worms eliminated in the feces in sheep small intestine at peroral dose of 15 mg/kg against Trichostrongylus axei; assay type: functional; conditions: route oral; in short: as §3
# Ovis aries [7] = species on record: Ovis aries; experiment: as §1; assay type: functional; in short: as §2; remark: listed apart in the source
# Ovis aries [8] = experiment: Antihelmethic activity expressed as the percentage of worms eliminated in the feces in sheep large bowel at subcuteneous dose of 30 mg/kg against Trichuris ovis.; assay type: functional; in short: as §3
# Ovis aries [9] = experiment: Antihelmethic activity expressed as the percentage of worms eliminated in the feces in sheep small intestine at peroral dose of 30 mg/kg against Trichostrongylus axei; assay type: functional; conditions: route oral; in short: as §3
# Ovis aries [10] = experiment: Antihelmethic activity expressed as the percentage of worms eliminated in the feces in sheep abomasum at peroral dose of 30 mg/kg against Trichostrongylus axei; assay type: functional; conditions: route oral; in short: as §3
# Ovis aries [11] = experiment: Antihelmethic activity expressed as the percentage of worms eliminated in the feces in sheep small intestine at subcuteneous dose of 30 mg/kg against Nematodirus species; assay type: functional; in short: as §3
# Ovis aries [12] = experiment: Anthelmintic activity against adult liver fluke (Fasciola hepatica) in sheep, after peroral administration of 15 mg/kg was determined; assay type: functional; conditions: route oral
# In short: (§5)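 Sheep dosed with a single oral dose. Fecal fluke egg output monitored after treatment. Animals necropsied only if the fecal egg count fell. Postmortem Fasciola hepatica burdens compared with untreated control sheep (mean of 10 controls). Single animals per test unless otherwise indicated, with group size given in parentheses. I denotes no effect on fecal fluke egg output.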
# Mus musculus [13] = experiment: Nematocidal against Nematospiroides dubius in mouse was determined at 50 mg/kg peroral dose of compound; assay type: functional; conditions: route oral; in short: as §4
# Ovis aries [14] = experiment: Antihelmethic activity expressed as the percentage of worms eliminated in the feces in sheep large bowel at peroral dose of 15 mg/kg against Trichuris ovis.; assay type: functional; conditions: route oral; in short: as §3
# Ovis aries [15] = experiment: Anthelmintic activity against adult liver fluke (Fasciola hepatica) in sheep, after peroral administration of 20 mg/kg was determined; assay type: functional; conditions: route oral; in short: as §5
# Ovis aries [16] = experiment: Antihelmethic activity expressed as the percentage of worms eliminated in the feces in sheep […] at subcuteneous dose of 30 mg/kg against Liver fluke Fasciola hepatica.; assay type: functional
# Ovis aries [17] = experiment: Antihelmethic activity expressed as the percentage of worms eliminated in the feces in sheep small intestine at peroral dose of 30 mg/kg against Cooperia curticei; assay type: functional; conditions: route oral; in short: as §3
# Ovis aries [18] = experiment: Antihelmethic activity expressed as the percentage of worms eliminated in the feces in sheep […] at subcuteneous dose of 30 mg/kg against Lungworm Dictyocaulus filaria.; assay type: functional; in short: as §3
# Ovis aries [19] = experiment: Antihelmethic activity expressed as the percentage of worms eliminated in the feces in sheep small intestine at peroral dose of 30 mg/kg against Nematodirus species; assay type: functional; conditions: route oral; in short: as §3
# Ovis aries [20] = experiment: Antihelmethic activity expressed as the percentage of worms eliminated in the feces in sheep large bowel at peroral dose of 30 mg/kg against Lungworm Dictyocaulus filaria.; assay type: functional; conditions: route oral; in short: as §3
# Ovis aries [21] = experiment: Antihelmethic activity expressed as the percentage of worms eliminated in the feces in sheep small intestine at subcuteneous dose of 30 mg/kg against Cooperia curticei; assay type: functional; in short: as §3
# [22] = system: Heligmosomoides polygyrus; experiment: Nematocidal activity against Nematospiroides dubius induced necropsy in mouse, oral administration 200 mg/kg; assay type: functional; in short: as §4
# Ovis aries [23] = experiment: Toxic activity expressed as the percentage against liver fluke in the sheep at 300 mg/kg peroral administration of dose; no toxic symptoms observed; assay type: ADME, organism-based; design: dose 300 mg/kg, route oral; conditions: in vivo, po
# Ovis aries [24] = experiment: Antihelmethic activity expressed as the percentage of worms eliminated in the feces in sheep abomasum at peroral dose of 30 mg/kg against Haemonchus contortus; assay type: functional; conditions: route oral; in short: as §3
# Ovis aries [25] = experiment: Antihelmethic activity expressed as the percentage of worms eliminated in the feces in sheep large bowel at peroral dose of 30 mg/kg against chabertia ovina.; assay type: functional; conditions: route oral; in short: as §3
# Ovis aries [26] = experiment: Antihelmethic activity expressed as the percentage of worms eliminated in the feces in sheep […] at peroral dose of 15 mg/kg against Liver fluke Fasciola hepatica.; assay type: functional; conditions: route oral
# Canis familiaris = experiment: Antihelmethic activity expressed as the percentage of worms eliminated in the feces in dog toxascaris at peroral dose of 30 mg/kg; worms voided and toxascaris egg count reduced to zero for the duration of the test; assay type: functional, organism-based; design: dose 30 mg/kg; conditions: Canis lupus familiaris
# Ovis aries [27] = experiment: Antihelmethic activity expressed as the percentage of worms eliminated in the feces in sheep small intestine at subcuteneous dose of 30 mg/kg against Bunostomum trigonocephalum.; assay type: functional; in short: as §3
# Mus musculus [28] = experiment: Nematocidal activity against Nematospiroides dubius induced necropsy in mouse, after oral administration of 50 mg/kg of the compound; assay type: functional; in short: as §4
# Ovis aries [29] = experiment: Antihelmethic activity expressed as the percentage of worms eliminated in the feces in sheep small intestine at peroral dose of 30 mg/kg against Bunostomum trigonocephalum.; assay type: functional; conditions: route oral; in short: as §3
# Ovis aries [30] = species on record: Ovis aries; experiment: as §1; assay type: functional; in short: as §2; remark: listed apart in the source
# Ovis aries [31] = experiment: Antihelmethic activity expressed as the percentage of worms eliminated in the feces in sheep small intestine at peroral dose of 15 mg/kg against Nematodirus species; assay type: functional; conditions: route oral; in short: as §3
# Ovis aries [32] = experiment: Antihelmethic activity expressed as the percentage of worms eliminated in the feces in sheep small intestine at subcuteneous dose of 30 mg/kg against Trichostrongylus axei; assay type: functional; in short: as §3
# Fasciola hepatica = experiment: Anthelmintic activity against adult liver fluke (Fasciola hepatica) in sheep following 30 mg/kg p.o.; assay type: functional; conditions: route oral; in short: as §5
# Ovis aries [33] = experiment: Antihelmethic activity expressed as the percentage of worms eliminated in the feces in sheep small intestine at peroral dose of 15 mg/kg against Cooperia curticei; assay type: functional; conditions: route oral; in short: as §3
# Ovis aries [34] = experiment: Antihelmethic activity expressed as the percentage of worms eliminated in the feces in sheep small intestine at peroral dose of 15 mg/kg against Bunostomum trigonocephalum.; assay type: functional; conditions: route oral; in short: as §3
# Ovis aries [35] = experiment: Antihelmethic activity expressed as the percentage of worms eliminated in the feces in sheep large bowl at peroral dose of 15 mg/kg against chabertia ovina.; assay type: functional; conditions: route oral; in short: as §3
# Ovis aries [36] = experiment: Antihelmethic activity expressed as the percentage of worms eliminated in the feces in sheep large bowel at peroral dose of 30 mg/kg against Oesophagostomum columbianum.; assay type: functional; conditions: route oral; in short: as §3
structure (smiles),measurement,setting,value
CS/C(=N\c1cccc(C2CN3CCSC3=N2)c1)Nc1ccc(C#N)cc1 (centres undefined),Activity,Ovis aries [1],95%
same,Activity,Ovis aries [2],100%
same,Activity,Mus musculus [3],28%
same,Activity,Mus musculus [4],68%
same,Activity,Ovis aries [5],100%
same,Activity,Ovis aries [6],100%
same,Activity,Ovis aries [7],100%
same,Activity,Ovis aries [8],100%
same,Activity,Ovis aries [9],100%
same,Activity,Ovis aries [10],100%
same,Activity,Ovis aries [11],100%
same,Activity,Ovis aries [12],83%
same,Activity,Mus musculus [13],99
same,Activity,Ovis aries [14],100%
same,Activity,Ovis aries [15],89%
same,Activity,Ovis aries [16],100%
same,Activity,Ovis aries [17],100%
same,Activity,Ovis aries [18],100%
same,Activity,Ovis aries [19],73%
same,Activity,Ovis aries [20],100%
same,Activity,Ovis aries [21],91%
same,Reduction,[22],100%
same,Activity,Ovis aries [23],no toxic symptoms
same,Activity,Ovis aries [24],100%
same,Activity,Ovis aries [25],100%
same,Activity,Ovis aries [26],100%
same,Activity,Canis familiaris,no toxic symptoms
same,Activity,Ovis aries [27],100%
same,Activity,Mus musculus [28],99%
same,Reduction,Mus musculus [28],74%
same,Activity,Ovis aries [29],100%
same,Activity,Ovis aries [30],100%
same,Activity,Ovis aries [31],100%
same,Activity,Ovis aries [32],100%
same,Activity,Fasciola hepatica,97%
same,Activity,Ovis aries [33],99%
same,Activity,Ovis aries [34],100%
same,Activity,Ovis aries [35],99%
same,Activity,Ovis aries [36],93%

# Reference: ChEMBL document CHEMBL1123619, “Isothiourea derivatives of 6-phenyl-2,3,5,6-tetrahydroimidazo[2,1-b]thiazole with broad-spectrum anthelmintic activity” (J Med Chem, 1987)
